Consider twelve molecules from ChEMBL document CHEMBL1141754, “A labdane diterpene glucoside from the rhizomes of Curcuma mangga” (J Nat Prod, 2005).

pIC50: −log10 of the molar value. Some results are limits rather than exact numbers.

The nature of test [1]: Antioxidant activity assessed as inhibition of copper-induced lipid peroxidation by Fe3(CN)6 method at 300 uM. It is filed as functional. More on the design: scale not given: the % may be the effect or the level left.
Another test concerns HL-60. Nature of the test: Cytotoxicity against human HL60. The format is functional, cell-based. The gist of the method: (§1)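 Five human cancer lines: HL-60 (leukemia), HepG2 (liver), MCF-7 (breast), DU-145 (prostate) and NCI-H460 (lung). IC50 given in μM ± SD from three experiments, each run in triplicate.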
In another test the test system is DU-145. Nature of the test: Cytotoxicity against human DU145. The format is functional, cell-based. The gist of the method: as §1
Another test relates to NCI-H460. Nature of the test: Cytotoxicity against human NCI-H460. The format is functional, cell-based. In short, it runs like this:
as §1

In a further test the test system is MCF7. Briefly: Cytotoxicity against human MCF7. The format is functional, cell-based. In short, it runs like this: as §1
A further test concerns HepG2. Briefly: Cytotoxicity against human HepG2. It is filed as functional, cell-based. The gist of the method:
as §1

In the case of `C=C1CC[C@H]2C(C)(C)CCC[C@]2(C)[C@H]1C/C=C(/C=O)CC=O`, in test [1], the Activity was determined as 5.7%.
Broadly, the pIC50 is −log10 of the IC50, conventionally taken in molar units. Turning to `COc1cc(/C=C/C(O)=C/C(=O)/C=C/c2ccc(O)cc2)ccc1O` [DEMETHOXYCURCUMIN], the pIC50 with HL-60 is 4.62; with DU-145 it was 4.66; with NCI-H460, 4.59; in the test on MCF7, 4.73; with HepG2 it was below 4.30. Also, the Activity in test [1] came out at 93.8%.
In the case of `COc1cc2ccc(=O)oc2cc1O` [SCOPOLETIN], the pIC50 in the test with HL-60, with DU-145, with NCI-H460, with MCF7 and with HepG2 was below 4.30 throughout. Moreover, the Activity in test [1] turned out to be 94.9%.
Turning to `C=C1CC[C@H]2C(C)(C)CCC[C@]2(C)[C@H]1C[C@@H](O)C1=CC(O)OC1=O` (stereo partly specified) [ZERUMIN B], the pIC50 with HL-60 is 5.14; with DU-145, 4.95; in the test with MCF7, 6.23; in the test on HepG2 it was 4.60. Also, the Activity in test [1] amounted to 16.5%.
As to `Cc1cc(C(C)(C)C)c(O)c(C(C)(C)C)c1`, the Activity in test [1] stood at 99.9%.
Consider `O=C(/C=C/c1ccc(O)cc1)CC(=O)/C=C/c1ccc(O)cc1` [BISDEMETHOXYCURCUMIN], for which the pIC50 is 4.60 in the test on HL-60; 4.52 in the test with DU-145; 4.06 in the test with NCI-H460; 4.47 with MCF7; below 4.30 in the test with HepG2. For the same molecule, in test [1], the Activity was found to be 93.3%.
For `COc1cc(/C=C/C(=O)CC(=O)/C=C/c2ccc(O)c(OC)c2)ccc1O` [CURCUMIN], the pIC50 in the test with HL-60 was 4.47; in the test on DU-145, 4.69; in the test with NCI-H460, 4.56; in the test with MCF7, 4.98; in the test with HepG2, 4.45. Also, the Activity in test [1] turned out to be 96.5%.
Take `C=C1CC[C@H]2C(C)(C)CCC[C@]2(C)[C@H]1C/C=C(/C=O)CC(OC)OC`: in test [1], the Activity is 11.5%.
Take `Cc1c(C)c2c(c(C)c1O)CC[C@@](C)(CCC[C@H](C)CCC[C@H](C)CCCC(C)C)O2`: the Activity in test [1] is 45.2%.
In the case of `CC1(C)[C@@H](O[C@@H]2O[C@H](CO)[C@@H](O)[C@H](O)[C@H]2O)CC[C@]2(C)[C@H]3CC(C4=CCOC4=O)OC(O)[C@H]3CC[C@@H]12` (stereo partly specified), the Activity in test [1] is 0%.
Consider `O=c1c(O)c(-c2ccc(O)c(O)c2)oc2cc(O)cc(O)c12`, for which the Activity in test [1] was 51.3%.
Take `O=C(/C=C/C=C/c1ccc(O)cc1)/C=C/c1ccc(O)cc1`: the Activity in test [1] was 92.9%.
